Published values of several laboratories.
Protocols differ between the studies behind these lines.
MET: Hepatocyte growth factor receptor (MET, Homo sapiens, UniProt P08581)
MET M1250T: Hepatocyte growth factor receptor (MET, Homo sapiens, UniProt P08581, M1250T)
MET Y1235D: Hepatocyte growth factor receptor (MET, Homo sapiens, UniProt P08581, Y1235D)

SMILES	target	effect on	technique	tested at	remaining binding
COc1ncc2cc3ccccc3nc2c1C#N	MET	cell-free assay	competition with immobilised ligand	5 µM	91%
N[C@@H]1CCN(c2nccc(-c3cnn4ncccc34)n2)C1	MET M1250T	binding	–	1 µM	100%
O=C(c1ccc(Nc2ncc(Cl)c(-c3cc4ccccc4s3)n2)cc1)N1CCC(N2CCCC2)CC1	MET M1250T	binding	competition with immobilised ligand	1 µM	31%
c1cncc(-c2cccc(Nc3nccc(NC4CCCCC4)n3)c2)c1	MET Y1235D	binding	competition with immobilised ligand	10 µM	73%
CC1=C(C#N)[C@@H](c2ccc3[nH]nc(C)c3c2)C(C#N)=C(c2ccc(Cl)cc2)N1	MET	cell-free assay	competition with immobilised ligand	1 µM	17.2%
CCN1CCN(Cc2ccc(C(=O)Nc3ccc(C)c(Oc4ccc5c(c4)CC(=O)N5)c3)cc2C(F)(F)F)CC1	MET M1250T	binding	competition with immobilised ligand	1 µM	100%
Cc1cnc(Nc2ccc(C(=O)N3CCC(N4CCCC4)CC3)cc2)nc1-c1cc2ccccc2s1	MET M1250T	binding	competition with immobilised ligand	1 µM	31%
CN(C)c1ncc(F)c(-c2cnn3ncccc23)n1	MET	binding	–	1 µM	97%
CCS(=O)(=O)c1cc2cc(C[C@@](O)(CC(C)(C)c3ccc(F)cc3C(N)=O)C(F)(F)F)[nH]c2cn1	MET	cell-free assay	competition with immobilised ligand	1 µM	100%
FC(F)(F)Oc1cccc(-c2cnc3ccc(-c4ccncc4)nn23)c1	MET	cell-free assay	competition with immobilised ligand	5 µM	63%
CN(C)C(=O)Cn1cc(-c2nc(C3(c4ccc(-c5cnc(N)nc5)cc4)CC3)no2)cn1	MET M1250T	cell-free assay	competition with immobilised ligand	1 µM	100%
CNC(=O)[C@@H]1CC[C@@H](n2c(-c3ccc4cnccc4c3)nc3ccc(C(=O)NCc4cccc(C(N)=O)c4)cc32)C1	MET	binding	competition with immobilised ligand	1 µM	98%
O=C1CCc2cc(Nc3cc(OC4CCOCC4)c([N+](=O)[O-])cc3Cl)ccc2N1	MET Y1235D	cell-free assay	competition with immobilised ligand	1 µM	100%
COc1cnc(Nc2cccc(S(N)(=O)=O)c2)nc1N1CCN(c2ccccc2)C(=O)C1	MET M1250T	binding	competition with immobilised ligand	1 µM	98%
O=C(NCCCN1CCOCC1)c1ccc(Nc2nccc(-c3cc4ccccc4s3)n2)cc1	MET Y1235D	binding	competition with immobilised ligand	1 µM	100%
N#Cc1ccccc1CSc1nnc2c(n1)[nH]c1ccccc12	MET	binding	competition with immobilised ligand	10 µM	87%
C[C@@H]1CCN(c2nccc(-c3cnn4ncccc34)n2)C1	MET M1250T	binding	–	1 µM	98%

SMILES	target	effect on	technique	tested at	remaining binding
O=C(c1ccc(Nc2nccc(-c3cc4ccccc4s3)n2)cc1)N1CCC(N2CCCC2)CC1	MET	binding	competition with immobilised ligand	1 µM	69%
O=C(NCC1CCOCC1)c1n[nH]cc1NC(=O)c1c(F)cccc1F	MET	binding	competition with immobilised ligand	1 µM	100%
O=C(c1ccc(Nc2ncc(Cl)c(-c3ccc(Cl)s3)n2)cc1)N1CCC(N2CCCC2)CC1	MET Y1235D	binding	competition with immobilised ligand	1 µM	51%
CNC(=O)Nc1ccc2c(c1)CC[C@@]21OC(=O)N(CC(=O)N(Cc2ccc(F)cc2)[C@@H](C)C(F)(F)F)C1=O	MET Y1235D	cell-free assay	competition with immobilised ligand	1 µM	81%
CN(C)c1nccc(-c2cnn3ncccc23)n1	MET	binding	–	1 µM	89%
CC1=C(C#N)C(c2ccc3c(c2)c(NC(=O)c2ccccc2C)nn3C)C(C#N)=C(C)N1	MET	cell-free assay	competition with immobilised ligand	1 µM	24%
CC1CCCN1c1nccc(-c2cnn3ncccc23)n1 (stereo not shown)	MET	binding	–	1 µM	96%
O=C(Nc1c[nH]nc1C(=O)NC1CCNCC1)c1cc(F)cc(F)c1	MET	binding	competition with immobilised ligand	1 µM	94%
CN1CCN(c2ccc(Nc3nccc(-c4ccccc4)n3)cc2C(F)(F)F)CC1	MET M1250T	binding	–	10 µM	24%
Nc1ncc2c(n1)-c1c([nH]c3ccc(C#CC4CC4)cc13)CCCC2	MET	binding	competition with immobilised ligand	1 µM	100%
COc1ccnn2ncc(-c3ccnc(N(C)C)n3)c12	MET Y1235D	binding	–	1 µM	94%
COc1cnc(Nc2cccc(S(N)(=O)=O)c2)nc1N1CCN(c2ccccc2)CC1	MET M1250T	binding	competition with immobilised ligand	1 µM	74%
O=C(NCCCN1CCOCC1)c1ccc(Nc2ncc(Cl)c(-c3ccc(Cl)s3)n2)cc1	MET Y1235D	binding	competition with immobilised ligand	1 µM	99%
Cc1cnn2ncc(-c3ccnc(N(C)C)n3)c2c1	MET	binding	–	1 µM	100%
CC(=O)N1CCC(c2ccc(C(=O)NC3=NCCN3)cc2C(F)(F)F)CC1	MET Y1235D	cell-free assay	competition with immobilised ligand	1 µM	100%
c1cnn2ncc(-c3ccnc(N4CCC45COC5)n3)c2c1	MET	binding	–	1 µM	83%
CO[C@@H](C)c1c(Nc2ccc([C@@H](N(C)C(=O)C3CCS(=O)(=O)CC3)C(F)(F)F)cc2)cnc2cc(Cl)nn12	MET M1250T	cell-free assay	competition with immobilised ligand	1 µM	100%
